# Results reported in ChEMBL document CHEMBL3774373, “Activity and Predicted Nephrotoxicity of Synthetic Antibiotics Based on Polymyxin B” (J Med Chem, 2016).
# Numbered stars: 1 amine (or outer) side, 2 acyl side, 3 side chain; on linkers, the order of the positions; unused ones are H or OH. Bridge positions count the residues as written; N and C are the ends. Square brackets hold non-standard residues; d marks the D form. Peptide text beside a SMILES is read from it. * marks the point of attachment. dBip = N[C@H](Cc1ccc(-c2ccccc2)cc1)C(=O)O; NH(2-ClPh) = Clc1ccccc1N*; dDab = NCC[C@@H](N)C(=O)O; Octanoyl = CCCCCCCC(=O)*; Dab = NCC[C@H](N)C(=O)O; CO = O=C([*:1])[*:2]
# Key:
# Staphylococcus aureus = assay: microbe, parasite or virus in culture; conditions: ATCC 25923, 18 h
# Pseudomonas aeruginosa [1] = assay: Antibacterial activity against clinical isolate polymyxin resistant Pseudomonas aeruginosa PA9704 after 18 hrs by 2 fold serial dilution method; assay type: functional; conditions: PA9704, 18 h
# In short: (§1)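 Polymyxin-resistant clinical isolates were grown overnight at 37 °C in NB or MHB with shaking, diluted 50-fold in MHB and grown 1.5–3 h to mid-log phase. The inoculum was 5×10^5 CFU/mL. Compounds were 2-fold broth serial dilutions, final 32 to 0.015 μg/mL; the polymyxin controls ran 128–0.06 μg/mL. The MIC was the lowest concentration with no visible growth after 18 h at 37 °C.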
# Acinetobacter baumannii [2] = assay: Antibacterial activity against Acinetobacter baumannii ATCC 19606 after 18 hrs by 2 fold serial dilution method; assay type: functional; conditions: ATCC 19606, 18 h
# In short: (§2)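 Overnight cultures in nutrient or Mueller Hinton broth at 37 °C with shaking, diluted 50-fold into fresh MHB and grown 1.5–3 h to mid-log. Inoculum 5×10^5 CFU/mL in 2-fold serial dilutions, final range 32 to 0.015 μg/mL. MIC read visually after 18 h at 37 °C as the lowest concentration with no visible growth.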
# Klebsiella pneumoniae [3] = assay: Antibacterial activity against Klebsiella pneumoniae ATCC BAA-2146 expressing NDM-1 after 18 hrs by 2 fold serial dilution method; assay type: functional; conditions: ATCC BAA-2146, 18 h
# In short: (§3)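 Overnight cultures at 37 °C in nutrient or Mueller Hinton broth with shaking were diluted 50-fold in MHB and grown 1.5–3 h to mid-log phase. The inoculum was 5×10^5 CFU/mL in MHB. Compounds were 2-fold serially diluted, final 32 to 0.015 μg/mL. After 18 h at 37 °C, the MIC was read visually as the lowest concentration with no visible growth.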
# Klebsiella pneumoniae [4] = assay: Antibacterial activity against clinical isolate carbapenem and polymyxin resistant Klebsiella pneumoniae Koprana 100650661:1 after 18 hrs by 2 fold serial dilution method; assay type: functional; conditions: Koprana 100650661:1, 18 h
# In short: as §1
# Klebsiella pneumoniae [5] = assay: Antibacterial activity against multidrug resistant Klebsiella pneumoniae ATCC 700603 after 18 hrs by 2 fold serial dilution method; assay type: functional; conditions: Klebsiella pneumoniae, 700603, 18 h
# In short: as §3
# Klebsiella pneumoniae [6] = assay: Antibacterial activity against Klebsiella pneumoniae ATCC 13883 after 18 hrs by 2 fold serial dilution method; assay type: functional; conditions: ATCC 13883, 18 h
# In short: as §2
# Klebsiella pneumoniae [7] = assay: Antibacterial activity against clinical isolate carbapenem and polymyxin resistant Klebsiella pneumoniae 138-16357-20362 after 18 hrs by 2 fold serial dilution method; assay type: functional; conditions: 138-16357-20362, 18 h
# In short: as §1
# Pseudomonas aeruginosa [8] = assay: Antibacterial activity against clinical isolate polymyxin resistant Pseudomonas aeruginosa FADDI-PA070 after 18 hrs by 2 fold serial dilution method; assay type: functional; conditions: FADDI-PA070, 18 h
# In short: as §1
# Escherichia coli = assay: Antibacterial activity against Escherichia coli ATCC 25922 after 18 hrs by 2 fold serial dilution method; assay type: functional; conditions: ATCC 25922, 18 h
# In short: as §2
# Acinetobacter baumannii [9] = assay: Antibacterial activity against clinical isolate carbapenem and polymyxin resistant Acinetobacter baumannii Ptyela 100734512:2 after 18 hrs by 2 fold serial dilution method; assay type: functional; conditions: Ptyela 100734512:2, 18 h
# In short: as §1
# Pseudomonas aeruginosa [10] = assay: Antibacterial activity against Pseudomonas aeruginosa ATCC 27853 after 18 hrs by 2 fold serial dilution method; assay type: functional; conditions: ATCC 27853, 18 h
# In short: as §2
# [11] = Cytotoxicity against human HepG2 cells after 24 hrs by resazurin assay; assay type: cell-based; conditions: HepG2 cells
SMILES,MIC (Staphylococcus aureus),MIC (Pseudomonas aeruginosa [1]),MIC (Acinetobacter baumannii [2]),MIC (Klebsiella pneumoniae [3]),MIC (Klebsiella pneumoniae [4]),MIC (Klebsiella pneumoniae [5]),MIC (Klebsiella pneumoniae [6]),MIC (Klebsiella pneumoniae [7]),MIC (Pseudomonas aeruginosa [8]),MIC (Escherichia coli),MIC (Acinetobacter baumannii [9]),MIC (Pseudomonas aeruginosa [10]),CC50 at 24 h [11]
CCCCCCCC(=O)NCC(=O)N[C@@H](CCN)C(=O)N[C@H](C(=O)N[C@H]1CCNC(=O)[C@H]([C@@H](C)O)NC(=O)[C@H](CCN)NC(=O)[C@H](CCN)NC(=O)[C@H](CC(C)C)NC(=O)[C@@H](Cc2ccccc2)NC(=O)[C@H](CCN)NC1=O)[C@@H](C)O (Octanoyl-G[Dab]T[Dab][Dab][dF]L[Dab][Dab]T; lactam 4-C),> 32 mg/L,> 32 mg/L,> 32 mg/L,16 mg/L,> 32 mg/L,8 mg/L,32 mg/L,> 32 mg/L,> 32 mg/L,16 mg/L,> 32 mg/L,2 mg/L,> 300 µM
CCCCCCCC(=O)N[C@@H](CCN)C(=O)N[C@H](C(=O)N[C@@H](CCN)C(=O)N[C@H]1CCNC(=O)[C@H]([C@@H](C)O)NC(=O)[C@H](CCN)NC(=O)[C@H](CCN)NC(=O)[C@H](CC(C)C)NC(=O)[C@@H](Cc2ccccc2)NC(=O)[C@H](CCNC(=O)[C@@H](N)CCC(=O)O)NC1=O)[C@@H](C)O (Octanoyl-[Dab]T[Dab][Dab][Dab](Glu)[dF]L[Dab][Dab]T; lactam 4-C),> 32 mg/L,> 32 mg/L,> 32 mg/L,32 mg/L,> 32 mg/L,> 32 mg/L,> 32 mg/L,> 32 mg/L,> 32 mg/L,> 32 mg/L,> 32 mg/L,> 32 mg/L,> 300 µM
CCCCCCCC(=O)N[C@@H](CCN)C(=O)N[C@H](C(=O)N[C@@H](CCN)C(=O)N[C@H]1CCNC(=O)[C@H]([C@@H](C)O)NC(=O)[C@H](CCN)NC(=O)[C@H](CCN)NC(=O)[C@H](CC(C)C)NC(=O)[C@@H](Cc2ccccc2)NC(=O)[C@H](CCNC(=O)[C@@H](N)CCCNC(=N)N)NC1=O)[C@@H](C)O (Octanoyl-[Dab]T[Dab][Dab][Dab](Arg)[dF]L[Dab][Dab]T; lactam 4-C),> 32 mg/L,> 32 mg/L,32 mg/L,16 mg/L,> 32 mg/L,16 mg/L,32 mg/L,> 32 mg/L,> 32 mg/L,32 mg/L,> 32 mg/L,32 mg/L,> 300 µM
CCCCCCCC(=O)N[C@@H](CCN)C(=O)N[C@H](C(=O)N[C@@H](CCN)C(=O)N[C@H]1CCNC(=O)[C@H]([C@@H](C)O)NC(=O)[C@H](CCNC(=O)[C@@H](N)CCC(=O)O)NC(=O)[C@H](CCN)NC(=O)[C@H](CC(C)C)NC(=O)[C@@H](Cc2ccccc2)NC(=O)[C@H](CCN)NC1=O)[C@@H](C)O (Octanoyl-[Dab]T[Dab][Dab][Dab][dF]L[Dab][Dab](Glu)T; lactam 4-C),> 32 mg/L,> 32 mg/L,16 mg/L,4 mg/L,> 32 mg/L,4 mg/L,16 mg/L,> 32 mg/L,> 32 mg/L,4 mg/L,> 32 mg/L,8 mg/L,> 300 µM
CCCCCCCC(=O)N[C@@H](CCN)C(=O)N[C@H](C(=O)N[C@@H](CCN)C(=O)N[C@H]1CCNC(=O)[C@H]([C@@H](C)O)NC(=O)[C@H](CCN)NC(=O)[C@H](CCN)NC(=O)[C@H](CC(C)C)NC(=O)[C@@H](Cc2ccccc2)NC(=O)[C@H](CCCNC(=N)N)NC1=O)[C@@H](C)O (Octanoyl-[Dab]T[Dab][Dab]R[dF]L[Dab][Dab]T; lactam 4-C),> 32 mg/L,> 32 mg/L,> 32 mg/L,32 mg/L,> 32 mg/L,32 mg/L,> 32 mg/L,> 32 mg/L,> 32 mg/L,16 mg/L,> 32 mg/L,32 mg/L,> 300 µM
CC(C)C[C@@H]1NC(=O)[C@@H](Cc2ccccc2)NC(=O)[C@H](CCN)NC(=O)[C@@H](NC(=O)[C@@H](CCN)NC(=O)[C@@H](NC(=O)[C@H](CCN)NC(=O)Nc2ccccc2Cl)[C@@H](C)O)CCNC(=O)[C@H]([C@@H](C)O)NC(=O)[C@H](CCN)NC(=O)[C@H](CCN)NC1=O ({NH(2-ClPh)-CO}-[Dab]T[dDab][Dab][Dab][dF]L[Dab][Dab]T; lactam 4-C),> 32 mg/L,> 32 mg/L,2 mg/L,1 mg/L,> 32 mg/L,0.5 mg/L,0.5 mg/L,> 32 mg/L,16 mg/L,1 mg/L,> 32 mg/L,0.5 mg/L,> 300 µM
CCCCCCCC(=O)N[C@@H](CCN)C(=O)N[C@H](C(=O)N[C@H](CCN)C(=O)N[C@H]1CCNC(=O)[C@H]([C@@H](C)O)NC(=O)[C@H](CCN)NC(=O)[C@H](CCN)NC(=O)[C@H](CC(C)C)NC(=O)[C@@H](Cc2ccccc2)NC(=O)[C@H](CCN)NC1=O)[C@@H](C)O (Octanoyl-[Dab]T[dDab][Dab][Dab][dF]L[Dab][Dab]T; lactam 4-C),> 32 mg/L,32 mg/L,1 mg/L,4 mg/L,> 32 mg/L,1 mg/L,0.5 mg/L,> 32 mg/L,> 32 mg/L,4 mg/L,> 32 mg/L,2 mg/L,> 300 µM
CCCCCCCC(=O)N[C@@H](CCN)C(=O)N[C@H](C(=O)N[C@@H](CCN)C(=O)N[C@H]1CCNC(=O)[C@H]([C@@H](C)O)NC(=O)[C@H](CCN)NC(=O)[C@H](CCN)NC(=O)[C@H](CC(C)C)NC(=O)[C@@H](Cc2ccc(-c3ccccc3)cc2)NC(=O)[C@H](CCN)NC1=O)[C@@H](C)O (Octanoyl-[Dab]T[Dab][Dab][Dab][dBip]L[Dab][Dab]T; lactam 4-C),8 mg/L,16 mg/L,0.5 mg/L,1 mg/L,32 mg/L,2 mg/L,4 mg/L,32 mg/L,16 mg/L,1 mg/L,8 mg/L,1 mg/L,119 µM
